From article PMC8742645 (Clinical and Translational Science, 2021)
Where “and” joins values, the source holds several entries; their conditions need not be identical. Equal values may be shown once. Read-outs that look alike come from different tables or passages of the source. Marks after values point to notes of the source that are not given here.

Key:
[1] = target: CYP3A4 (Homo sapiens, UniProt P08684); assay type: in vitro ADME
[2] = tested on: hepatic uptake transporters; assay: Cellular uptake in suspensions of cryo-preserved human hepatocytes; assay type: in vitro ADME; conditions: suspended human hepatocytes
[3] = target: P-gp (Homo sapiens, UniProt P08183); assay: Efflux transporter substrate assessment in Caco-2 cells; assay type: in vitro ADME
Sequence of P-gp (P08183 whole entry): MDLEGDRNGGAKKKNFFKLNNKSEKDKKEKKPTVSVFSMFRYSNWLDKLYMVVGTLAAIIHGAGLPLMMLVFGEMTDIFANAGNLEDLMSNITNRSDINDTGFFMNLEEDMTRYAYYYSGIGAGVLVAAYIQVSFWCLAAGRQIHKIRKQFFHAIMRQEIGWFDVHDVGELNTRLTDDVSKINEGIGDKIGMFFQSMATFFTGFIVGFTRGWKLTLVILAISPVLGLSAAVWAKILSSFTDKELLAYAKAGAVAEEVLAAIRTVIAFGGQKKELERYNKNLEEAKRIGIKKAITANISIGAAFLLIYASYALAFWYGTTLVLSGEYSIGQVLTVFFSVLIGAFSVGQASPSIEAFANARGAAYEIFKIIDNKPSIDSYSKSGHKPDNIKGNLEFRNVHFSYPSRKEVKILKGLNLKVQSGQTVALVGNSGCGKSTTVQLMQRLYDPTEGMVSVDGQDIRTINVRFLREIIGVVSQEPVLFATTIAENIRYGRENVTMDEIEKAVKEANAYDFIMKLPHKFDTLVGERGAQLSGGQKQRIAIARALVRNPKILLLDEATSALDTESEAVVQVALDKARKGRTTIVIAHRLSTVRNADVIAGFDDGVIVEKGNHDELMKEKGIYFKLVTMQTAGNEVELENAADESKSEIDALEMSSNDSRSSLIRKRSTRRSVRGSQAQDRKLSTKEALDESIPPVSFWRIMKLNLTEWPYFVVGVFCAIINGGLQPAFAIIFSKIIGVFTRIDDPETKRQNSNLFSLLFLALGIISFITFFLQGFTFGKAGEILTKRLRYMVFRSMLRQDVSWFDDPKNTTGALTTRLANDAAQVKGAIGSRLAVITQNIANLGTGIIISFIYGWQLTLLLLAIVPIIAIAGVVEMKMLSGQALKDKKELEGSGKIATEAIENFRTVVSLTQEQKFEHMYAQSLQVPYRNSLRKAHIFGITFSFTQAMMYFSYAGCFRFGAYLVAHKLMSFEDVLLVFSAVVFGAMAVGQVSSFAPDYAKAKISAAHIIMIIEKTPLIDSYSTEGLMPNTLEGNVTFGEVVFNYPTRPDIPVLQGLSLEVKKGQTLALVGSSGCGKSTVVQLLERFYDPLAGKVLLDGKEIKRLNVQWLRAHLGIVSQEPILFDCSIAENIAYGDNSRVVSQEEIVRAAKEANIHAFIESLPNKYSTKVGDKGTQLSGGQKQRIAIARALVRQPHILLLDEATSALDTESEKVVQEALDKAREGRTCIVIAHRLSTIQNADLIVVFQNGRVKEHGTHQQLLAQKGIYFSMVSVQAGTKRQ

[4] = tested on: Caco-2 cells; assay: Caco-2 permeability of remibrutinib; assay type: in vitro ADME; conditions: Caco-2, passive
How it was run: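 Human Caco-2 cell system, also used to test the compound as a substrate of ATP-binding cassette efflux transporters (P-gp). Passive apparent permeability (Papp, cm/s) was taken from these experiments to predict the fraction absorbed (Fa) in the PBPK model.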

[5] = DDI trial with CYP450 enzyme substrate cocktail, steady state; ref unpublished data, Schiller, Huth, Schuhler, Drollmann, Kaul, Woessner, et al. 2021; cited from earlier work
[6] = rat in vivo; ref data on file, Novartis; cited from earlier work
[7] = target: CYP3A5 (Homo sapiens, UniProt P20815); assay: Recombinant human CYP enzyme kinetics; assay type: in vitro ADME
Sequence of CYP3A5 (P20815 whole entry): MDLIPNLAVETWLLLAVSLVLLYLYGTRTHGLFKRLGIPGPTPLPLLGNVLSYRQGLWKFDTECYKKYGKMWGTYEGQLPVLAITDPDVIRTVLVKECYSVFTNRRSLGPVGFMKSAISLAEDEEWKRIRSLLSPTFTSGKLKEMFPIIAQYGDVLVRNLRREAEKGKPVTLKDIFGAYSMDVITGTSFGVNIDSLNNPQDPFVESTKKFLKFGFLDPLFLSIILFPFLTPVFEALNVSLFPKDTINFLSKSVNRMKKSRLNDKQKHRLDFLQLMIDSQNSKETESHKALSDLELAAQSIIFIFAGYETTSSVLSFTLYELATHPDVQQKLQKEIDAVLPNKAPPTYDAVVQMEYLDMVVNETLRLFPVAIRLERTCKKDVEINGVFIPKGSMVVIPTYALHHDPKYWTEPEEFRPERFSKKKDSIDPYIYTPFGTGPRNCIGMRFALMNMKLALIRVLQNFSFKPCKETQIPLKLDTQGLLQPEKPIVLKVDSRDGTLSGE

[8] = Clinical DDI study: safety; assay type: in vivo, human
[9] = target: T1, CYP2B6 (Homo sapiens, UniProt P20813); assay: Recombinant human CYP enzyme kinetics; assay type: in vitro ADME
T1 sequence (P20813 1-491): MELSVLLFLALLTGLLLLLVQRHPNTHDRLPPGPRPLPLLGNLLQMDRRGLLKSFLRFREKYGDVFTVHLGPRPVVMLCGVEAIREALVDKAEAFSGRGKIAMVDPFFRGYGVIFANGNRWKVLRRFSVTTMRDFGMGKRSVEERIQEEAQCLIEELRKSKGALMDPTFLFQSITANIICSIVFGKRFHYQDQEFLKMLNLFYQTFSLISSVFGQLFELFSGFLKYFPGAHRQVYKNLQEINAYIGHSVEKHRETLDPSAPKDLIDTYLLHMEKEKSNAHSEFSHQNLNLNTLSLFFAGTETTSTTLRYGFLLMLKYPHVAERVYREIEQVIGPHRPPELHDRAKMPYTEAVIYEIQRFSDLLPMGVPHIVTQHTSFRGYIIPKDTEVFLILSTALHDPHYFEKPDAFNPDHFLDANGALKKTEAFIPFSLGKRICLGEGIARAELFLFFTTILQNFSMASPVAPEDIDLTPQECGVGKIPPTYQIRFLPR

[10] = tested on: CYP3A4/5; assay: Correlation analysis with HLM from 16 individual donors; assay type: in vitro ADME, human
[11] = assay type: in vivo, human; conditions: for Vd: 100 µg; for half-life / Tmax: whole blood; for half-life: t 1/2, arithmetic mean; for Tmax: po
How it was run: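 Healthy adults, open-label single-sequence three-period crossover. Oral doses: 50 mg alone (day 3, 1 h after 240 ml 10% glucose), 20 mg 1 h after 240 ml grapefruit juice, and 20 mg 1 h after the second ritonavir 100 mg dose. Stable-isotope-labelled i.v. microtracer 100 µg given 2 h post-oral in periods 1 and 3. Blood measured by LC-MS/MS; dose-normalised; mixed-ANOVA geometric mean ratios.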

[12] = Single and multiple ascending dose study, observed PK; assay type: in vivo, human
[13] = target: CYP2C19 (Homo sapiens, UniProt P33261); assay: Recombinant human CYP enzyme kinetics; assay type: in vitro ADME
Sequence of CYP2C19 (P33261 whole entry): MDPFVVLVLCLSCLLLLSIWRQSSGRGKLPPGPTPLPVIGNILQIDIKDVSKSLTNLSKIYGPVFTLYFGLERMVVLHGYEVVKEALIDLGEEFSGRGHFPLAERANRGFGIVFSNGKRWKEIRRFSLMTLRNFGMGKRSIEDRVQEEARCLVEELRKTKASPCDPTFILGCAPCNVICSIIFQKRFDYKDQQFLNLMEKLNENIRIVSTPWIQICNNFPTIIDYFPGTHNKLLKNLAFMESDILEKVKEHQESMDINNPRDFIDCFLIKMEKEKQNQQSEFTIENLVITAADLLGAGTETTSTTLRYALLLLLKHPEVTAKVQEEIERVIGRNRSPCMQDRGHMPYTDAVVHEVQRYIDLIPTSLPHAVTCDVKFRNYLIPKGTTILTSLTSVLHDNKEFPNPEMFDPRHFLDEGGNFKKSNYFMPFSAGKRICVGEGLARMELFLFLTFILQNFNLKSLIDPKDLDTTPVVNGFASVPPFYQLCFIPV

[14] = tested on: human liver microsomes; assay: Oxidative metabolism kinetics in pooled HLM; assay type: in vitro ADME
[15] = i.v., Period 1 remibrutinib alone day 3, Geo-mean (%CV)
[16] = i.v., Period 3 remibrutinib + ritonavir, Geo-mean (%CV)
[17] = oral, Period 1 alone 50 mg Day 3, Mean (SD)
[18] = oral, Period 2 20 mg + GFJ Day 5, Mean (SD)
[19] = oral, Period 3 20 mg + RTV Day 7, Mean (SD)
[20] = p.o., Period 1 remibrutinib alone, adjusted Geo-mean, 90% CI
[21] = p.o., Period 2 remibrutinib + grapefruit juice, adjusted Geo-mean, 90% CI
[22] = p.o., Period 3 remibrutinib + ritonavir, adjusted Geo-mean, 90% CI
[23] = p.o., grapefruit juice vs alone, Geo mean ratio, 90% CI
[24] = p.o., ritonavir vs alone, Geo-mean ratio, 90% CI

Sequence of CYP3A4 (P08684 whole entry): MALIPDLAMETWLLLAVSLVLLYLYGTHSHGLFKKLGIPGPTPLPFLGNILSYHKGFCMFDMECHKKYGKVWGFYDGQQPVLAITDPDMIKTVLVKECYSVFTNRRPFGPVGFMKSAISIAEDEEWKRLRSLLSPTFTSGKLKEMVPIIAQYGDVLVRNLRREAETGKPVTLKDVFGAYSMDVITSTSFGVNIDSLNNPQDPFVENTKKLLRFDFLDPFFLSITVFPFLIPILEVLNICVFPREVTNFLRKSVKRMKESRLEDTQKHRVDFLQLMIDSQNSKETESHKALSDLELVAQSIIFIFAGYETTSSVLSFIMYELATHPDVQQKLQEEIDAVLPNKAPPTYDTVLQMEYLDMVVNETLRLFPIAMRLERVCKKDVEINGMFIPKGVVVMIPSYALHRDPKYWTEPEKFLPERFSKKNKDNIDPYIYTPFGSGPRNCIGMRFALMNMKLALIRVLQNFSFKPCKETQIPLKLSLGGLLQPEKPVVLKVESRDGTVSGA

Compound: C=CC(=O)N(C)CCOc1c(N)ncnc1-c1cc(F)cc(NC(=O)c2ccc(C3CC3)cc2F)c1C [remibrutinib]
- Vmax ([1]; CYP3A4): 16.3 pmol/min/pmol CYP
- Km ([1]; read-out: Km,u, CYP3A4, unbound): 1.51 µM
- uptake clearance with inhibitors of hepatic uptake transporters [2]: not affected
- P-gp substrate [3]: identified as a P‐gp substrate
- passive permeability (Papp) [4]: 16.5 10^-6 cm/s
- observed AUCtau [5]: 916 ng·h/mL
- observed Cmax [5]: 334 ng/mL
- excretion of unchanged remibrutinib into the bile [6]: 0.4 % of the dose
- fm,CYP (contribution to oxidative hepatic metabolism) [7]: 0.8%
- tolerability ([8]; alone, with grapefruit juice, or with RTV, healthy participants): well‐tolerated
- SAEs, deaths, high-grade AEs ([8]; during the trial): No SAEs, deaths, or AEs of high‐grade severity
- clinical laboratory evaluations, vital signs, ECG ([8]; except isolated AE of mildly increased white blood cell count in one participant): no clinically relevant changes
- AEs rated grade 1 of all AEs ([8]; occurring in 5 [29.4%] participants): 13/14
- fm,CYP (contribution to oxidative hepatic metabolism) [9]: 0.3%
- correlation of metabolism rate with CYP3A4/5 activity, R ([10]; midazolam): 0.989
- correlation of metabolism rate with CYP3A4/5 activity, R ([10]; testosterone): 0.986
- F (absolute bioavailability) ([11]; Observed mean): 33.8 ± 11.5%
- F inhibited ([11]; Observed mean, bioavailability in the presence of ritonavir): 80.9% and 80.9 ± 11.5%
- Fg ([11]; Observed mean, from grapefruit juice AUC ratio): 78.9% and 78.9 ± 15.6%
- Fa ([11]; Observed, calculated Fa = F/Fg/Fh): 86.9% and 86.9^e %
- Fh ([11]; Observed, calculated Fh = AUCratio,iv/(AUCratio,po * Fg), ritonavir DDI study): 49.3^d %
- fm (CYP3A4) ([11]; Observed, from i.v. exposure increase with ritonavir): 40%
- CYP3A4-mediated hepatic first-pass metabolism (100%-Fh) ([11]; calculated): 50.7%
- product of Fg and Fh ([11]; calculated / clinically determined values): 39%
- Vd ([11]; human, blood, intravenous): 0.81 ± 0.22 L/kg
- Vd ([11]; human, blood, iv): 63.1 L
- clearance ([11]; human, blood, iv, 0.1 mg): 1170 mL/min
- systemic CL as share of hepatic blood flow (87 L/h) ([11]; human, in vivo): ~ 80%
- half-life ([11]; human, oral, 50 mg, remibrutinib alone): 6.58 h
- half-life ([11]; human, oral, with RTV): 12.1 h
- half-life ([11]; human, oral, with grapefruit juice): 7.13 h
- Tmax ([11]; human, 50 mg, median, remibrutinib alone): 1 h
- Tmax ([11]; human, 50 mg, minimum-maximum, remibrutinib alone): 0.5 to 2.5 h
- Tmax ([11]; human, median, with RTV): 0.72 h
- Tmax ([11]; human, median, with grapefruit juice): 0.73 h
- Tmax ([11]; human, minimum-maximum, with RTV): 0.5 to 1.5 h
- Tmax ([11]; human, minimum-maximum, with grapefruit juice): 0.5 to 2 h
- AUC0-24 h norm by dose [11, 15]: 14.2 (21.8%) h*ng/ml/mg
- AUCinf norm by dose [11, 15]: 14.5 (17.9%) h*ng/ml/mg
- AUClast norm by dose [11, 15]: 13.9 (22.3%) h*ng/ml/mg
- AUC0-24 h norm by dose [11, 16]: 23.8 (31.0%) h*ng/ml/mg
- AUCinf norm by dose [11, 16]: 24.8 (33.3%) h*ng/ml/mg
- AUClast norm by dose [11, 16]: 23.5 (31.0%) h*ng/ml/mg
- AUC0-24 h norm by dose, Ratio period 3 / period 1 ([11]; i.v., ritonavir vs alone): 1.67
- AUCinf norm by dose, Ratio period 3 / period 1 ([11]; i.v., ritonavir vs alone): 1.70
- AUClast norm by dose, Ratio period 3 / period 1 ([11]; i.v., ritonavir vs alone): 1.68
- Cmax norm by dose, Ratio period 3 / period 1 ([11]; i.v., ritonavir vs alone): 0.89
- AUC0-24 h norm by dose [11, 17]: 4.89 ng·h/mL/mg
- Cmax norm by dose [11, 17]: 2.77 ng/mL/mg
- AUC0-24 h norm by dose [11, 18]: 6.28 ng·h/mL/mg
- Cmax norm by dose [11, 18]: 3.27 ng/mL/mg
- AUC0-24 h norm by dose [11, 19]: 20.3 ng·h/mL/mg
- Cmax norm by dose [11, 19]: 9.00 ng/mL/mg
- AUC0-24 h norm by dose [11, 20]: 4.49 (3.83, 5.26) h*ng/ml/mg
- AUCinf norm by dose [11, 20]: 4.66 (3.92, 5.54) h*ng/ml/mg
- AUClast norm by dose [11, 20]: 4.37 (3.73, 5.13) h*ng/ml/mg
- Cmax norm by dose [11, 20]: 2.45 (1.99, 3.02) ng/ml/mg
- AUC0-24 h norm by dose [11, 21]: 5.80 (4.95, 6.80) h*ng/ml/mg
- AUCinf norm by dose [11, 21]: 5.98 (4.97, 7.19) h*ng/ml/mg
- AUClast norm by dose [11, 21]: 5.80 (4.93, 6.81) h*ng/ml/mg
- Cmax norm by dose [11, 21]: 3.03 (2.45, 3.75) ng/ml/mg
- AUC0-24 h norm by dose [11, 22]: 19.2 (16.4, 22.5) h*ng/ml/mg
- AUCinf norm by dose [11, 22]: 20.1 (16.9, 23.8) h*ng/ml/mg
- AUClast norm by dose [11, 22]: 19.7 (16.7, 23.1) h*ng/ml/mg
- Cmax norm by dose [11, 22]: 8.15 (6.59, 10.1) ng/ml/mg
- AUCinf norm by dose, Ratio period 2 / period 1 [11, 23]: 1.28 (1.09, 1.51)
- AUClast norm by dose, Ratio period 2 / period 1 [11, 23]: 1.33 (1.19, 1.47)
- AUCinf norm by dose, Ratio period 3 / period 1 [11, 24]: 4.31 (3.76, 4.94)
- AUClast norm by dose, Ratio period 3 / period 1 [11, 24]: 4.50 (4.05, 4.99)
- AUC ratio day 12 to day 1 ([12]; declining over dose range 10-600 mg (TMDD effect)): 4.86 to 1.14
- fractional contribution of renal excretion to elimination ([12]; humans): about 1.8%
- fm,CYP (contribution to oxidative hepatic metabolism) [13]: 1%
- apparent intrinsic affinity (Kmapp) [14]: 5.43 µM
- maximal rate of metabolism (Vmax) [14]: 560.7 pmol/min/mg protein
